Experimental data as given in ChEMBL document CHEMBL1140608 (J Med Chem, 2007).

Tests used:
[1] = target: T1, ATP-dependent translocase ABCB1 (Homo sapiens, UniProt P08183); test: Inhibition of human Pgp in anthracycline-resistant K562 cells assessed as drug level causing maximal increase in nuclear concentration of pirarubicin relative to control; type: cell-based
How it was run: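 Anthracycline-resistant erythroleukemia K562 cells were incubated with pirarubicin, and its uptake was followed by continuous spectrofluorometry (λex 480 nm, λem 590 nm). R is the fractional increase in nuclear pirarubicin with inhibitor: 0 without inhibitor, 1 when it equals sensitive cells. Rmax is the maximal achievable increase. [I]0.5 is the inhibitor concentration giving R = 0.5.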

[2] = target: T1, ATP-dependent translocase ABCB1; test: Inhibition of human Pgp in anthracycline-resistant K562 cells assessed as drug level causing half maximal increase in nuclear concentration of pirarubicin; type: cell-based; settings: read-out: Activity

T1 sequence (P08183 whole entry): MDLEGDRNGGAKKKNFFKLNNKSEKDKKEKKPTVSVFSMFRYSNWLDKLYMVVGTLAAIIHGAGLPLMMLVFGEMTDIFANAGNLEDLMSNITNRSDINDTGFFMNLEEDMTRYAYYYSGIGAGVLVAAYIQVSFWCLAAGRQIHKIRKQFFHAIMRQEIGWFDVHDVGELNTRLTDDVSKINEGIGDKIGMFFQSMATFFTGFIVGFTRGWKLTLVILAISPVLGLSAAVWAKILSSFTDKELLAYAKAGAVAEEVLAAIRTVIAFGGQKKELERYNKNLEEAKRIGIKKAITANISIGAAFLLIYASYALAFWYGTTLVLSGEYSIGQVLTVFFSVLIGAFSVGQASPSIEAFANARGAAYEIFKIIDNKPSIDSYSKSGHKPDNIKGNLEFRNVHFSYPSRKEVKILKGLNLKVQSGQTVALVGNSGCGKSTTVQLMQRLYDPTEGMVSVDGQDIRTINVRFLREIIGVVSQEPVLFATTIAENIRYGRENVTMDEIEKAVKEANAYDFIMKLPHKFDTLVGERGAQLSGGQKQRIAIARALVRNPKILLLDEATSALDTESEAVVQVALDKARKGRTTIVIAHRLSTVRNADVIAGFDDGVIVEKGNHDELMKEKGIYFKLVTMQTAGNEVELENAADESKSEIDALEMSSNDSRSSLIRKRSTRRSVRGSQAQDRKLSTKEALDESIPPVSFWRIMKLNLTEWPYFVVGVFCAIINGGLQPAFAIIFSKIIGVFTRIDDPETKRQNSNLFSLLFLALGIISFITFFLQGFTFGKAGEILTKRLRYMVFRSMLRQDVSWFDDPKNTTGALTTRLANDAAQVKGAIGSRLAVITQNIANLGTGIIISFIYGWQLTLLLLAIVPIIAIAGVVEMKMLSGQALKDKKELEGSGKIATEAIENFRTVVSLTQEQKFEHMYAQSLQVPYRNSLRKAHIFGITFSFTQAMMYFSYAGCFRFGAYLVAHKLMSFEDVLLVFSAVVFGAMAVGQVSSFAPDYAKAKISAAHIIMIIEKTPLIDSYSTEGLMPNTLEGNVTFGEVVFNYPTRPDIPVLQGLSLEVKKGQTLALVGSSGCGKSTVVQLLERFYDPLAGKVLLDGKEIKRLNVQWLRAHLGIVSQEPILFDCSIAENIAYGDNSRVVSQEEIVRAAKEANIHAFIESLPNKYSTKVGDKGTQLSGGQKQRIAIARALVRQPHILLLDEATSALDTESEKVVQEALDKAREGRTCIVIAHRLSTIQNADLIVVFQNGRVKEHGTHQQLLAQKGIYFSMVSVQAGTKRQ

For `COc1cc(/C=C/C(=O)OCCCN(C)CCCOC(=O)c2cc(OC)c(OC)c(OC)c2)cc(OC)c1OC`, the Activity [1] was 0.9 and the IC50 [2] was 600 nM.
Work on `COc1cc(C(=O)OCCCN(C)CCCOC(=O)c2c3ccccc3cc3ccccc23)cc(OC)c1OC` yielded an Activity [1] of 0.71 and an IC50 [2] of 280 nM.
`COc1cc(/C=C/C(=O)OC2CCC(N(C)C3CCC(OC(=O)c4cc(OC)c(OC)c(OC)c4)CC3)CC2)cc(OC)c1OC` (cis isomer) was tested, and the Activity [1] was 0.8 and the IC50 [2] was 30 nM.
In the case of `COc1cc(/C=C/C(=O)OC2CCC(N(C)C3CCC(OC(=O)c4cc(OC)c(OC)c(OC)c4)CC3)CC2)cc(OC)c1OC` (mixture of isomers; cis), the Activity [1] is reported as 0.85 and the IC50 [2] is reported as 90 nM.
Work on `COc1cc(C(=O)OC2CCC(N(C)C3CCC(OC(=O)c4c5ccccc5cc5ccccc45)CC3)CC2)cc(OC)c1OC` (mixture of isomers; cis) yielded an Activity [1] of 0.95 and an IC50 [2] of 300 nM.
Work on `COc1cc(/C=C/C(=O)OC2CCC(N(C)C3CCC(OC(=O)c4cc(OC)c(OC)c(OC)c4)CC3)CC2)cc(OC)c1OC` (mixture of isomers; trans) yielded an Activity [1] of 0.98 and an IC50 [2] of 10 nM.
Molecule `COc1cc(C(=O)OC2CCC(N(C)C3CCC(OC(=O)c4c5ccccc5cc5ccccc45)CC3)CC2)cc(OC)c1OC` (mixture of isomers; trans) has an Activity [1] of 0.78 and an IC50 [2] of 160 nM.
With `COc1cc(/C=C/C(=O)OC2CCC(N(C)C3CCC(OC(=O)c4cc(OC)c(OC)c(OC)c4)CC3)CC2)cc(OC)c1OC` (stereo in doubt) the Activity [1] was 0.81 and the IC50 [2] was 320 nM.
Work on `COc1cc(C(=O)OC2CCC(N(C)C3CCC(OC(=O)c4c5ccccc5cc5ccccc45)CC3)CC2)cc(OC)c1OC` (stereo in doubt) yielded an Activity [1] of 0.79 and an IC50 [2] of 180 nM.
With `COc1cc(C(=O)OC2CCC(N(C)C3CCC(OC(=O)c4c5ccccc5cc5ccccc45)CC3)CC2)cc(OC)c1OC` (trans isomer) the Activity [1] was 0.88 and the IC50 [2] was 300 nM.
